From ChEMBL document CHEMBL4196149, “Antiproliferative Alkaloids from Alangium longiflorum, an Endangered Tropical Plant Species” (J Nat Prod, 2018)
The source made the active and inactive calls. No cut-off for these calls is given here.

Key:
A549 [1] = assay: Antiproliferative activity against human A549 cells at 40 uM after 72 hrs by SRB assay; format: functional, cell-based
MDA-MB-231 [2] = assay: Antiproliferative activity against human MDA-MB-231 cells at 40 uM after 72 hrs by SRB assay; format: functional, cell-based
MCF7 [3] = assay: Antiproliferative activity against human MCF7 cells at 40 uM after 72 hrs by SRB assay; format: functional, cell-based
KB [4] = assay: Antiproliferative activity against human KB cells at 40 uM after 72 hrs by SRB assay; format: functional, cell-based
Homo sapiens [5] = species: Homo sapiens; assay: Antiproliferative activity against human KBVIN cells at 40 uM after 72 hrs by SRB assay; format: functional, cell-based
[6] = Antiproliferative activity against human KBVIN cells after 48 hrs by SRB assay; format: functional, cell-based
In short: (§1)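 SRB assay. Cell suspensions were seeded at 4000–12 000 cells/well in RPMI-1640 with 2 mM L-glutamine, 25 mM HEPES, 10% FBS, streptomycin and penicillin. Cells were exposed to compounds for 72 h. For the time course, cells were plated 24 h before treatment and then exposed for 24, 48 or 72 h. Cells were fixed in 10% TCA and stained with 0.04% SRB. Bound dye was dissolved in 10 mM Tris and read at 515 nm.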

[7] = Antiproliferative activity against human KBVIN cells after 72 hrs by SRB assay; format: functional, cell-based; in short: as §1
[8] = Antiproliferative activity against human KBVIN cells after 24 hrs by SRB assay; format: functional, cell-based; in short: as §1
KB [9] = assay: Antiproliferative activity against human KB cells after 48 hrs by SRB assay; format: functional, cell-based
KB [10] = assay: Antiproliferative activity against human KB cells after 72 hrs by SRB assay; format: functional, cell-based
KB [11] = assay: Antiproliferative activity against human KB cells after 24 hrs by SRB assay; format: functional, cell-based
MCF7 [12] = assay: Antiproliferative activity against human MCF7 cells after 48 hrs by SRB assay; format: functional, cell-based; details: MCF7, 48 h
MCF7 [13] = assay: Antiproliferative activity against human MCF7 cells after 72 hrs by SRB assay; format: functional, cell-based; details: MCF7, 72 h
MDA-MB-231 [14] = assay: Antiproliferative activity against human MDA-MB-231 cells after 72 hrs by SRB assay; format: functional, cell-based; details: MDA-MB-231, 72 h
MCF7 [15] = assay: Antiproliferative activity against human MCF7 cells after 24 hrs by SRB assay; format: functional, cell-based; details: MCF7, 24 h
MDA-MB-231 [16] = assay: Antiproliferative activity against human MDA-MB-231 cells after 24 hrs by SRB assay; format: functional, cell-based; details: MDA-MB-231, 24 h
MDA-MB-231 [17] = assay: Antiproliferative activity against human MDA-MB-231 cells after 48 hrs by SRB assay; format: functional, cell-based; details: MDA-MB-231, 48 h
A549 [18] = assay: Antiproliferative activity against human A549 cells after 48 hrs by SRB assay; format: functional, cell-based; details: A549, 48 h
In short: (§2)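 Time-course: cells seeded at 4000–12 000 per well 24 h before compound exposure for 24, 48 or 72 h, as named in the line. Cells then fixed in 10% trichloroacetic acid, stained with 0.04% SRB, and dye solubilized in 10 mM Tris base read at 515 nm. […] Medium RPMI-1640 with 10% FBS.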

A549 [19] = assay: Antiproliferative activity against human A549 cells after 72 hrs by SRB assay; format: functional, cell-based; details: A549, 72 h; in short: as §2
A549 [20] = assay: Antiproliferative activity against human A549 cells after 24 hrs by SRB assay; format: functional, cell-based; details: A549, 24 h; in short: as §2
MDA-MB-231 [21] = assay: Cell cycle arrest in human MDA-MB-231 cells assessed as accumulation at sub-G1 phase at 10 times IC50 after 48 hrs by propidium iodide staining based flow cytometry; format: functional
In short: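 DMSO served as vehicle control and combretastatin A-4 at 0.1 μM as the G2/M-arrest control. Harvested cells were fixed and stained with propidium iodide plus RNase. DNA content was analysed by flow cytometry, and sub-G1 cells were counted. Each experiment was done at least twice.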

Breast carcinoma cell = assay: Antiproliferative activity against human breast cancer cells at 10 to 100 nM after 48 hrs by SRB assay; format: functional, cell-based
CNS carcinoma cell = assay: Antiproliferative activity against human CNS cancer cells at 10 to 100 nM after 48 hrs by SRB assay; format: functional, cell-based
Leukemia cell = assay: Antiproliferative activity against human leukemia cells at 10 to 100 nM after 48 hrs by SRB assay; format: functional, cell-based
Melanoma cell = assay: Antiproliferative activity against human melanoma cells at 10 to 100 nM after 48 hrs by SRB assay; format: functional, cell-based
Homo sapiens [22] = species: Homo sapiens; assay: Antiproliferative activity against human non-small cell lung cancer cells at 10 to 100 nM after 48 hrs by SRB assay; format: functional
Ovarian carcinoma cell = assay: Antiproliferative activity against human ovarian cancer cells at 10 to 100 nM after 48 hrs by SRB assay; format: functional, cell-based
Prostatic carcinoma cell = assay: Antiproliferative activity against human prostate cancer cells at 10 to 100 nM after 48 hrs by SRB assay; format: functional
Homo sapiens [23] = species: Homo sapiens; assay: Antiproliferative activity against human renal cancer cells at 10 to 100 nM after 48 hrs by SRB assay; format: functional, cell-based
Homo sapiens [24] = species: Homo sapiens; assay: Antiproliferative activity against human […] cells at 10 to 100 nM after 48 hrs by SRB assay; format: functional, cell-based
NCI/ADR-RES = assay: Antiproliferative activity against human NCI-ADR-RES cells after 48 hrs by SRB assay

Compound | Activity (A549 [1]) | Activity (MDA-MB-231 [2]) | Activity (MCF7 [3]) | Activity (KB [4]) | Activity (Homo sapiens [5]) | IC50 [6] [nM] | IC50 [7] [nM] | IC50 [8] [nM] | IC50 (KB [9]) [nM] | IC50 (KB [10]) [nM] | IC50 (KB [11]) [nM] | IC50 (MCF7 [12]) [nM] | IC50 (MCF7 [13]) [nM] | IC50 (MDA-MB-231 [14]) [nM] | IC50 (MCF7 [15]) [nM] | IC50 (MDA-MB-231 [16]) [nM] | IC50 (MDA-MB-231 [17]) [nM] | IC50 (A549 [18]) [nM] | IC50 (A549 [19]) [nM] | IC50 (A549 [20]) [nM] | further results
C=C[C@H]1[C@H](O[C@@H]2O[C@H](CO)[C@@H](O)[C@H](O)[C@H]2OC(=O)/C=C/c2cc(OC)c(O)c(OC)c2)OC=C2C(=O)N3CCc4cc(O)c(O)cc4[C@H]3C[C@H]21 | inactive | inactive | inactive | inactive | inactive |  |  |  |  |  |  |  |  |  |  |  |  |  |  |  | 
CC[C@H]1CN2CCc3cc(O)c(OC)cc3[C@@H]2C[C@@H]1C[C@H]1NCCc2c1[nH]c1ccc(O)cc21 |  |  |  |  |  | > 10000 | > 10000 | > 10000 | 470 | 620 | 290 | 270 | 380 | 220 | 250 | 190 | 230 | 300 | 620 | 360 | 
COc1cccc2c1C(=O)c1c(O)c3c(c(O)c1C2=O)C[C@@](O)(C(=O)CO)C[C@@H]3O[C@H]1C[C@H](N)[C@H](O)[C@H](C)O1 [DOXORUBICIN] |  |  |  |  |  | > 1000 | > 1000 | > 1000 | 340 | 220 | 820 |  |  |  |  |  |  |  |  |  | 
CC[C@H]1CN2CCc3c(cc(OC)c(OC)c3O)[C@@H]2C[C@@H]1C[C@H]1NCCc2c1[nH]c1ccc(O)cc21 |  |  |  |  |  | 11100 | > 10000 | 8900 | 150 | 210 | 90 | 160 | 210 | 80 | 120 | 60 | 80 | 230 | 280 | 210 | Activity (MDA-MB-231 [21]): Active; Activity (Breast carcinoma cell): Active; Activity (CNS carcinoma cell): Active; Activity (Leukemia cell): Active; Activity (Melanoma cell): Active; Activity (Homo sapiens [22]): Active; Activity (Ovarian carcinoma cell): Active; Activity (Prostatic carcinoma cell): Active; Activity (Homo sapiens [23]): Active; Activity (Homo sapiens [24]): Active; Activity (NCI/ADR-RES): Active
C=C[C@H]1[C@H](O[C@@H]2O[C@H](CO)[C@@H](O)[C@H](O)[C@H]2OC(=O)/C=C/c2cc(OC)c(O)c(OC)c2)OC=C2C(=O)N3CCc4cc(O)c(OC)cc4[C@H]3C[C@H]21 | inactive | inactive | inactive | inactive | inactive |  |  |  |  |  |  |  |  |  |  |  |  |  |  |  | 
CC(=O)O[C@H]1C(=O)[C@@]2(C)[C@H]([C@H](OC(=O)c3ccccc3)[C@]3(O)C[C@H](OC(=O)[C@H](O)[C@@H](NC(=O)c4ccccc4)c4ccccc4)C(C)=C1C3(C)C)[C@]1(OC(C)=O)CO[C@@H]1C[C@@H]2O [PACLITAXEL] |  |  |  |  |  | 2880 | 2380 | > 3000 |  |  |  |  |  |  |  |  |  |  |  |  | 
